Laboratory results as given in ChEMBL document CHEMBL4689842, “EUbOPEN Chemogenomics Library wave 1” (2021).

System: U2OS
Experiment: Multiplex assay against U2OS
Format: toxicity, cell-based
Conditions: human
Summary of the method: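 Live cells carried four stains from seeding: Hoechst33342, BioTracker Green Microtubule Cytoskeleton Dye, MitoTracker Red and Annexin V Alexa Fluor 680. They were imaged on a CQ1 microscope at 37°C and 5% CO2 after compound addition. Using CellPathfinder machine-learning gating, cells were split into Hoechst high-intensity objects or normal cells, normal cells into healthy, pyknosed or fragmented nuclei, and pyknosed cells into mitotic or apoptotic; tubulin, mitochondrial-mass and membrane-permeability phenotypes are per cents of healthy-nucleus cells.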

[1] = 12 h, 1 µM, compound concentration 1 uM, replicate 1
[2] = 12 h, 1 µM, compound concentration 1 uM, replicate 2
[3] = 12 h, 10 µM, compound concentration 10 uM, replicate 1
[4] = 12 h, 10 µM, compound concentration 10 uM, replicate 2
[5] = 24 h, 1 µM, compound concentration 1 uM, replicate 1
[6] = 24 h, 1 µM, compound concentration 1 uM, replicate 2
[7] = 24 h, 10 µM, compound concentration 10 uM, replicate 1
[8] = 24 h, 10 µM, compound concentration 10 uM, replicate 2

COc1cccc2cc(-c3nc([C@H]4CC[C@H](C(=O)O)CC4)n4ncnc(N)c34)[nH]c12 [OSI-027]
Population Apoptotic (%) [1]: 55%
Population Fragmented Nuclei (%) [1]: 14%
Population Healthy Nuclei (%) [1]: 81%
Population Hoechst High Intensity Objects (%) [1]: 1%
Population Membrane Permeable-Phenotype (%) [1]: 10%
Population Mitochondria Different-Phenotype (%) [1]: 6%
Population Mitotic Cells (%) [1]: 44%
Population Normal (%) [1]: 98%
Population Pyknosed Nuclei (%) [1]: 3%
Population Tubulin-Different-Phenotype (%) [1]: 21%
Total Cell Count [1]: 227
Population Apoptotic (%) [2]: 33%
Population Fragmented Nuclei (%) [2]: 18%
Population Healthy Nuclei (%) [2]: 79%
Population Hoechst High Intensity Objects (%) [2]: 7%
Population Membrane Permeable-Phenotype (%) [2]: 8%
Population Mitochondria Different-Phenotype (%) [2]: 3%
Population Mitotic Cells (%) [2]: 66%
Population Normal (%) [2]: 92%
Population Pyknosed Nuclei (%) [2]: 1%
Population Tubulin-Different-Phenotype (%) [2]: 31%
Total Cell Count [2]: 117
Population Apoptotic (%) [3]: 8%
Population Fragmented Nuclei (%) [3]: 5%
Population Healthy Nuclei (%) [3]: 76%
Population Hoechst High Intensity Objects (%) [3]: 10%
Population Membrane Permeable-Phenotype (%) [3]: 10%
Population Mitochondria Different-Phenotype (%) [3]: 21%
Population Mitotic Cells (%) [3]: 91%
Population Normal (%) [3]: 89%
Population Pyknosed Nuclei (%) [3]: 17%
Population Tubulin-Different-Phenotype (%) [3]: 27%
Total Cell Count [3]: 160
Population Apoptotic (%) [4]: 14%
Population Fragmented Nuclei (%) [4]: 14%
Population Healthy Nuclei (%) [4]: 78%
Population Hoechst High Intensity Objects (%) [4]: 17%
Population Membrane Permeable-Phenotype (%) [4]: 7%
Population Mitochondria Different-Phenotype (%) [4]: 26%
Population Mitotic Cells (%) [4]: 85%
Population Normal (%) [4]: 82%
Population Pyknosed Nuclei (%) [4]: 7%
Population Tubulin-Different-Phenotype (%) [4]: 39%
Total Cell Count [4]: 101
Population Apoptotic (%) [5]: 29%
Population Fragmented Nuclei (%) [5]: 10%
Population Healthy Nuclei (%) [5]: 81%
Population Hoechst High Intensity Objects (%) [5]: 3%
Population Membrane Permeable-Phenotype (%) [5]: 6%
Population Mitochondria Different-Phenotype (%) [5]: 5%
Population Mitotic Cells (%) [5]: 70%
Population Normal (%) [5]: 96%
Population Pyknosed Nuclei (%) [5]: 8%
Total Cell Count [5]: 270
Population Apoptotic (%) [6]: 42%
Population Fragmented Nuclei (%) [6]: 13%
Population Healthy Nuclei (%) [6]: 82%
Population Hoechst High Intensity Objects (%) [6]: 5%
Population Membrane Permeable-Phenotype (%) [6]: 10%
Population Mitochondria Different-Phenotype (%) [6]: 7%
Population Mitotic Cells (%) [6]: 57%
Population Normal (%) [6]: 94%
Population Pyknosed Nuclei (%) [6]: 3%
Population Tubulin-Different-Phenotype (%) [6]: 29%
Total Cell Count [6]: 144
Population Apoptotic (%) [7]: 13%
Population Fragmented Nuclei (%) [7]: 6%
Population Healthy Nuclei (%) [7]: 81%
Population Hoechst High Intensity Objects (%) [7]: 7%
Population Membrane Permeable-Phenotype (%) [7]: 12%
Population Mitochondria Different-Phenotype (%) [7]: 20%
Population Mitotic Cells (%) [7]: 86%
Population Normal (%) [7]: 92%
Population Pyknosed Nuclei (%) [7]: 11%
Population Tubulin-Different-Phenotype (%) [7]: 31%
Total Cell Count [7]: 190
Population Apoptotic (%) [8]: 0%
Population Fragmented Nuclei (%) [8]: 14%
Population Healthy Nuclei (%) [8]: 84%
Population Hoechst High Intensity Objects (%) [8]: 11%
Population Membrane Permeable-Phenotype (%) [8]: 11%
Population Mitochondria Different-Phenotype (%) [8]: 31%
Population Mitotic Cells (%) [8]: 100%
Population Normal (%) [8]: 88%
Population Pyknosed Nuclei (%) [8]: 1%
Population Tubulin-Different-Phenotype (%) [8]: 34%
Total Cell Count [8]: 120

CCCS(=O)(=O)Nc1ccc(F)c(C(=O)c2c[nH]c3ncc(Cl)cc23)c1F [PLX-4720]
Population Apoptotic (%) [1]: 55%
Population Fragmented Nuclei (%) [1]: 6%
Population Healthy Nuclei (%) [1]: 88%
Population Hoechst High Intensity Objects (%) [1]: 2%
Population Membrane Permeable-Phenotype (%) [1]: 14%
Population Mitochondria Different-Phenotype (%) [1]: 21%
Population Mitotic Cells (%) [1]: 44%
Population Normal (%) [1]: 97%
Population Pyknosed Nuclei (%) [1]: 5%
Population Tubulin-Different-Phenotype (%) [1]: 26%
Total Cell Count [1]: 145
Population Apoptotic (%) [2]: 33%
Population Fragmented Nuclei (%) [2]: 7%
Population Healthy Nuclei (%) [2]: 89%
Population Hoechst High Intensity Objects (%) [2]: 15%
Population Membrane Permeable-Phenotype (%) [2]: 12%
Population Mitochondria Different-Phenotype (%) [2]: 24%
Population Mitotic Cells (%) [2]: 66%
Population Normal (%) [2]: 84%
Population Pyknosed Nuclei (%) [2]: 3%
Population Tubulin-Different-Phenotype (%) [2]: 28%
Total Cell Count [2]: 153
Population Apoptotic (%) [3]: 50%
Population Healthy Nuclei (%) [3]: 89%
Population Hoechst High Intensity Objects (%) [3]: 3%
Population Membrane Permeable-Phenotype (%) [3]: 8%
Population Mitochondria Different-Phenotype (%) [3]: 30%
Population Mitotic Cells (%) [3]: 50%
Population Normal (%) [3]: 96%
Population Pyknosed Nuclei (%) [3]: 4%
Population Tubulin-Different-Phenotype (%) [3]: 26%
Total Cell Count [3]: 164
Population Apoptotic (%) [4]: 0%
Population Fragmented Nuclei (%) [4]: 6%
Population Healthy Nuclei (%) [4]: 88%
Population Hoechst High Intensity Objects (%) [4]: 9%
Population Membrane Permeable-Phenotype (%) [4]: 11%
Population Mitochondria Different-Phenotype (%) [4]: 31%
Population Mitotic Cells (%) [4]: 100%
Population Normal (%) [4]: 90%
Population Pyknosed Nuclei (%) [4]: 5%
Population Tubulin-Different-Phenotype (%) [4]: 23%
Total Cell Count [4]: 101
Population Apoptotic (%) [5]: 43%
Population Fragmented Nuclei (%) [5]: 5%
Population Healthy Nuclei (%) [5]: 86%
Population Hoechst High Intensity Objects (%) [5]: 3%
Population Membrane Permeable-Phenotype (%) [5]: 16%
Population Mitochondria Different-Phenotype (%) [5]: 26%
Population Mitotic Cells (%) [5]: 56%
Population Normal (%) [5]: 96%
Population Pyknosed Nuclei (%) [5]: 7%
Population Tubulin-Different-Phenotype (%) [5]: 22%
Total Cell Count [5]: 201
Population Apoptotic (%) [6]: 11%
Population Fragmented Nuclei (%) [6]: 3%
Population Healthy Nuclei (%) [6]: 88%
Population Hoechst High Intensity Objects (%) [6]: 11%
Population Membrane Permeable-Phenotype (%) [6]: 9%
Population Mitochondria Different-Phenotype (%) [6]: 25%
Population Mitotic Cells (%) [6]: 88%
Population Normal (%) [6]: 88%
Population Pyknosed Nuclei (%) [6]: 8%
Population Tubulin-Different-Phenotype (%) [6]: 23%
Total Cell Count [6]: 198
Population Apoptotic (%) [7]: 20%
Population Fragmented Nuclei (%) [7]: 2%
Population Healthy Nuclei (%) [7]: 92%
Population Hoechst High Intensity Objects (%) [7]: 2%
Population Membrane Permeable-Phenotype (%) [7]: 5%
Population Mitochondria Different-Phenotype (%) [7]: 32%
Population Mitotic Cells (%) [7]: 80%
Population Normal (%) [7]: 97%
Population Pyknosed Nuclei (%) [7]: 5%
Population Tubulin-Different-Phenotype (%) [7]: 24%
Total Cell Count [7]: 152
Population Apoptotic (%) [8]: 57%
Population Fragmented Nuclei (%) [8]: 4%
Population Healthy Nuclei (%) [8]: 91%
Population Hoechst High Intensity Objects (%) [8]: 7%
Population Membrane Permeable-Phenotype (%) [8]: 7%
Population Mitochondria Different-Phenotype (%) [8]: 38%
Population Mitotic Cells (%) [8]: 42%
Population Normal (%) [8]: 92%
Population Pyknosed Nuclei (%) [8]: 3%
Population Tubulin-Different-Phenotype (%) [8]: 32%
Total Cell Count [8]: 93
